{"source": "ChEMBL document CHEMBL1142065", "about": "“In vitro and in vivo activities of a new cephalosporin, FR264205, against Pseudomonas aeruginosa” (2007)", "key": {"Pseudomonas aeruginosa [1]": {"system": "Pseudomonas aeruginosa", "experiment": "Antibacterial activity against Pseudomonas aeruginosa PAO4222", "type": "functional", "summary_of_the_method": "(§1)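 Agar dilution MIC per NCCLS (CLSI) M7-A7 on Mueller-Hinton agar with twofold serial drug dilutions. Inoculum 10^4 CFU per spot, aerobic incubation 18 to 20 h at 35°C. MIC is the lowest concentration preventing visible growth.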"}, "Pseudomonas aeruginosa [2]": {"system": "Pseudomonas aeruginosa", "experiment": "Antibacterial activity against Pseudomonas aeruginosa PAO1", "type": "functional", "summary_of_the_method": "as §1"}, "Escherichia coli [3]": {"system": "Escherichia coli", "experiment": "Antibacterial activity against Escherichia coli C600 expressing ESBL TEM5", "type": "functional", "summary_of_the_method": "(§2)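 MIC by agar dilution (CLSI M7-A7) on Mueller-Hinton agar with twofold serial drug dilutions; 10^4 CFU spotted per spot; aerobic incubation 18 to 20 h at 35°C; MIC read as lowest concentration preventing visible growth.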"}, "Escherichia coli [4]": {"system": "Escherichia coli", "experiment": "Antibacterial activity against Escherichia coli C600 expressing ESBL TEM7", "type": "functional", "summary_of_the_method": "as §2"}, "Escherichia coli [5]": {"system": "Escherichia coli", "experiment": "Antibacterial activity against Escherichia coli C600 expressing ESBL SHV3", "type": "functional", "summary_of_the_method": "as §2"}, "Escherichia coli [6]": {"system": "Escherichia coli", "experiment": "Antibacterial activity against Escherichia coli C600 expressing ESBL TEM6", "type": "functional", "summary_of_the_method": "as §2"}, "Escherichia coli [7]": {"system": "Escherichia coli", "experiment": "Antibacterial activity against Escherichia coli C600 expressing ESBL SHV4", "type": "functional", "summary_of_the_method": "as §2"}, "Escherichia coli [8]": {"system": "Escherichia coli", "experiment": "Antibacterial activity against Escherichia coli C600", "type": "functional", "summary_of_the_method": "as §2"}, "Escherichia coli [9]": {"system": "Escherichia coli", "experiment": "Antibacterial activity against Escherichia coli C600 expressing OXA1", "type": "functional", "summary_of_the_method": "as §2"}, "Pseudomonas aeruginosa [10]": {"system": "Pseudomonas aeruginosa", "experiment": "Efficacy against Pseudomonas aeruginosa 93 pulmonary infection in mouse assessed as reduction in bacterial counts at 10 mg/kg, sc", "type": "functional, organism-based", "parameters": "dose 10 mg/kg", "summary_of_the_method": "(§3)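 Male ICR mice (4 weeks), made neutropenic with cyclophosphamide 200 mg/kg ip 4 days before infection. Under pentobarbital anesthesia (50 mg/kg iv) they were challenged intranasally with 3.30 log10 CFU of strain 93, grown on tryptic soy agar 35°C 20 h and suspended in saline. Dosed sc twice daily for 3 days from 3 h post-infection. Lung viable counts taken the day after last dose; 6 mice/dose.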"}, "Escherichia coli [11]": {"system": "Escherichia coli", "experiment": "Antibacterial activity against Escherichia coli C600 expressing ESBL TEM8", "type": "functional", "summary_of_the_method": "as §2"}, "Pseudomonas aeruginosa [12]": {"system": "Pseudomonas aeruginosa", "experiment": "Antibacterial activity against Pseudomonas aeruginosa KG4001 producing MexEF-OprN efflux pump", "type": "functional", "summary_of_the_method": "as §1"}, "Escherichia coli [13]": {"system": "Escherichia coli", "experiment": "Antibacterial activity against Escherichia coli C600 expressing ESBL SHV2", "type": "functional", "summary_of_the_method": "as §2"}, "Pseudomonas aeruginosa [14]": {"system": "Pseudomonas aeruginosa", "experiment": "Antibacterial activity against Pseudomonas aeruginosa 93", "type": "functional", "summary_of_the_method": "as §2"}, "Escherichia coli [15]": {"system": "Escherichia coli", "experiment": "Antibacterial activity against Escherichia coli C600 expressing ESBL OXA2", "type": "functional", "summary_of_the_method": "as §2"}, "Pseudomonas aeruginosa [16]": {"system": "Pseudomonas aeruginosa", "experiment": "Antibacterial activity against Pseudomonas aeruginosa KG2212 producing MexAB-OprM efflux pump", "type": "functional", "summary_of_the_method": "as §1"}, "Escherichia coli [17]": {"system": "Escherichia coli", "experiment": "Antibacterial activity against Escherichia coli C600 expressing ESBL CTX-M3", "type": "functional", "summary_of_the_method": "as §2"}, "Pseudomonas aeruginosa [18]": {"system": "Pseudomonas aeruginosa", "experiment": "Antibacterial activity against Pseudomonas aeruginosa PAO4069 expressing inducible AmpC", "type": "functional", "summary_of_the_method": "as §1"}, "Pseudomonas aeruginosa [19]": {"system": "Pseudomonas aeruginosa", "experiment": "Reduction in susceptibility against Pseudomonas aeruginosa PAO1 after single passage", "type": "functional, organism-based", "summary_of_the_method": "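PAO1 passaged daily for five consecutive days in fresh Mueller-Hinton broth with twofold drug dilution series. Each next inoculum came from the tube at one-fourth the MIC. MIC change was followed across passages.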"}, "Pseudomonas aeruginosa [20]": {"system": "Pseudomonas aeruginosa", "experiment": "Antibacterial activity against ciprofloxacin-resistant Pseudomonas aeruginosa", "type": "functional", "summary_of_the_method": "as §1"}, "Pseudomonas aeruginosa [21]": {"system": "Pseudomonas aeruginosa", "experiment": "Antibacterial activity against Pseudomonas aeruginosa PAO1456 expressing constitutive AmpC", "type": "functional", "summary_of_the_method": "as §1"}, "Escherichia coli [22]": {"system": "Escherichia coli", "experiment": "Antibacterial activity against Escherichia coli C600 expressing ESBL TEM4", "type": "functional", "summary_of_the_method": "as §2"}, "Pseudomonas aeruginosa [23]": {"system": "Pseudomonas aeruginosa", "experiment": "Antibacterial activity against Pseudomonas aeruginosa FP1380 expressing constitutive AmpC", "type": "functional", "summary_of_the_method": "as §2"}, "Pseudomonas aeruginosa [24]": {"system": "Pseudomonas aeruginosa", "experiment": "Antibacterial activity against Pseudomonas aeruginosa", "type": "functional", "summary_of_the_method": "as §1"}, "Escherichia coli [25]": {"system": "Escherichia coli", "experiment": "Antibacterial activity against Escherichia coli C600 expressing ESBL TEM9", "type": "functional", "summary_of_the_method": "as §2"}, "Escherichia coli [26]": {"system": "Escherichia coli", "experiment": "Antibacterial activity against Escherichia coli C600 expressing ESBL TEM3", "type": "functional", "summary_of_the_method": "as §2"}, "Escherichia coli [27]": {"system": "Escherichia coli", "experiment": "Antibacterial activity against Escherichia coli C600 expressing TEM2", "type": "functional", "summary_of_the_method": "as §2"}, "Pseudomonas aeruginosa [28]": {"system": "Pseudomonas aeruginosa", "experiment": "Efficacy against Pseudomonas aeruginosa 93 pulmonary infection in mouse assessed as reduction in bacterial counts at 2 mg/kg, sc", "type": "functional, organism-based", "parameters": "dose 2 mg/kg", "summary_of_the_method": "as §3"}, "Escherichia coli [29]": {"system": "Escherichia coli", "experiment": "Antibacterial activity against Escherichia coli C600 expressing SHV1", "type": "functional", "summary_of_the_method": "as §2"}, "Pseudomonas aeruginosa [30]": {"system": "Pseudomonas aeruginosa", "experiment": "Antibacterial activity against ceftazidime-resistant Pseudomonas aeruginosa", "type": "functional", "summary_of_the_method": "as §1"}, "Escherichia coli [31]": {"system": "Escherichia coli", "experiment": "Antibacterial activity against Escherichia coli C600 expressing TEM1", "type": "functional", "summary_of_the_method": "as §2"}, "Escherichia coli [32]": {"system": "Escherichia coli", "experiment": "Antibacterial activity against Escherichia coli C600 expressing ESBL CTX-M18", "type": "functional", "summary_of_the_method": "as §2"}, "Pseudomonas aeruginosa [33]": {"system": "Pseudomonas aeruginosa", "experiment": "Antibacterial activity against Pseudomonas aeruginosa KG4545 producing MexXY efflux pump", "type": "functional", "summary_of_the_method": "as §1"}, "Pseudomonas aeruginosa [34]": {"system": "Pseudomonas aeruginosa", "experiment": "Antibacterial activity against Pseudomonas aeruginosa KG3056 producing MexCD-OprJ efflux pump", "type": "functional", "summary_of_the_method": "as §1"}, "Pseudomonas aeruginosa [35]": {"system": "Pseudomonas aeruginosa", "experiment": "Antibacterial activity against Pseudomonas aeruginosa 22029 expressing metallo beta lactamase", "type": "functional", "summary_of_the_method": "as §1"}, "Pseudomonas aeruginosa [36]": {"system": "Pseudomonas aeruginosa", "experiment": "Antibacterial activity against imipenem-resistant Pseudomonas aeruginosa", "type": "functional", "summary_of_the_method": "as §1"}}, "note": "Calls of active or inactive are those of the source. The calls are words filed in the database; no cut-off is given here."}
{"smiles": "CC(C)(O/N=C(\\C(=O)N[C@@H]1C(=O)N2C(C(=O)[O-])=C(C[n+]3ccccc3)CS[C@H]12)c1csc(N)n1)C(=O)O", "note": "[CEFTAZIDIME]", "values": [{"measurement": "MIC", "setting": "Pseudomonas aeruginosa [1]", "value": 2, "unit": "µg/mL"}, {"measurement": "MIC", "setting": "Pseudomonas aeruginosa [2]", "value": 2, "unit": "µg/mL"}, {"measurement": "MIC", "setting": "Escherichia coli [3]", "value": 32, "unit": "µg/mL"}, {"measurement": "MIC", "setting": "Escherichia coli [4]", "value": 64, "unit": "µg/mL"}, {"measurement": "MIC", "setting": "Escherichia coli [5]", "value": "> 128", "unit": "µg/mL"}, {"measurement": "MIC", "setting": "Escherichia coli [6]", "value": 64, "unit": "µg/mL"}, {"measurement": "MIC", "setting": "Escherichia coli [7]", "value": 128, "unit": "µg/mL"}, {"measurement": "MIC", "setting": "Escherichia coli [8]", "value": 0.25, "unit": "µg/mL"}, {"measurement": "MIC", "setting": "Escherichia coli [9]", "value": 0.5, "unit": "µg/mL"}, {"measurement": "Activity", "setting": "Pseudomonas aeruginosa [10]", "value": "Active"}, {"measurement": "MIC", "setting": "Escherichia coli [11]", "value": 128, "unit": "µg/mL"}, {"measurement": "MIC", "setting": "Pseudomonas aeruginosa [12]", "value": 2, "unit": "µg/mL"}, {"measurement": "MIC", "setting": "Escherichia coli [13]", "value": 128, "unit": "µg/mL"}, {"measurement": "MIC", "setting": "Pseudomonas aeruginosa [14]", "value": 1, "unit": "µg/mL"}, {"measurement": "MIC", "setting": "Escherichia coli [15]", "value": 4, "unit": "µg/mL"}, {"measurement": "MIC", "setting": "Pseudomonas aeruginosa [16]", "value": 2, "unit": "µg/mL"}, {"measurement": "MIC", "setting": "Escherichia coli [17]", "value": 4, "unit": "µg/mL"}, {"measurement": "MIC", "setting": "Pseudomonas aeruginosa [18]", "value": 2, "unit": "µg/mL"}, {"measurement": "Activity", "setting": "Pseudomonas aeruginosa [19]", "value": "Active"}, {"measurement": "MIC50", "setting": "Pseudomonas aeruginosa [20]", "value": 8, "unit": "µg/mL"}, {"measurement": "MIC90", "setting": "Pseudomonas aeruginosa [20]", "value": 64, "unit": "µg/mL"}, {"measurement": "MIC", "setting": "Pseudomonas aeruginosa [21]", "value": 32, "unit": "µg/mL"}, {"measurement": "MIC", "setting": "Escherichia coli [22]", "value": 32, "unit": "µg/mL"}, {"measurement": "MIC", "setting": "Pseudomonas aeruginosa [23]", "value": "> 128", "unit": "µg/mL"}, {"measurement": "MIC50", "setting": "Pseudomonas aeruginosa [24]", "value": 2, "unit": "µg/mL"}, {"measurement": "MIC90", "setting": "Pseudomonas aeruginosa [24]", "value": 16, "unit": "µg/mL"}, {"measurement": "MIC", "setting": "Escherichia coli [25]", "value": 32, "unit": "µg/mL"}, {"measurement": "MIC", "setting": "Escherichia coli [26]", "value": 32, "unit": "µg/mL"}, {"measurement": "MIC", "setting": "Escherichia coli [27]", "value": 1, "unit": "µg/mL"}, {"measurement": "Activity", "setting": "Pseudomonas aeruginosa [28]", "value": "Active"}, {"measurement": "MIC", "setting": "Escherichia coli [29]", "value": 1, "unit": "µg/mL"}, {"measurement": "MIC50", "setting": "Pseudomonas aeruginosa [30]", "value": 64, "unit": "µg/mL"}, {"measurement": "MIC90", "setting": "Pseudomonas aeruginosa [30]", "value": 128, "unit": "µg/mL"}, {"measurement": "MIC", "setting": "Escherichia coli [31]", "value": 0.25, "unit": "µg/mL"}, {"measurement": "MIC", "setting": "Escherichia coli [32]", "value": 4, "unit": "µg/mL"}, {"measurement": "MIC", "setting": "Pseudomonas aeruginosa [33]", "value": 2, "unit": "µg/mL"}, {"measurement": "MIC", "setting": "Pseudomonas aeruginosa [34]", "value": 0.5, "unit": "µg/mL"}, {"measurement": "MIC", "setting": "Pseudomonas aeruginosa [35]", "value": "> 128", "unit": "µg/mL"}, {"measurement": "MIC50", "setting": "Pseudomonas aeruginosa [36]", "value": 4, "unit": "µg/mL"}, {"measurement": "MIC90", "setting": "Pseudomonas aeruginosa [36]", "value": 16, "unit": "µg/mL"}]}
